Compounds with a hit are over-represented: about 1.8% of the library has one in this group of screens.
SKN-1 block = blocks SKN-1 activity in C. elegans; inhibition, % at 21.8 µM; C. elegans VP596 Pgst-4::GFP/RFP ratio, acrylamide-induced, 24 h; 360,000 compounds, 0.49% hits;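 active = interference check ratio from 0.5 to 1.5 plus GFP to RFP signal ratio inhibition reaching or exceeding a fixed threshold, cut at about 30% in these data, passing the limit was not always enough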
beta cell repl = MIN6 beta-cell proliferation induction; AID 2380; 330,000 compounds, 0.29% hits; proliferation, % at 10 µM; MIN6 cells proliferation, ATPlite luminescence, 48 h; cells starved in 0.2% serum; 100% = growth in 10% serum;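 active = compounds whose signal lies at least 3.5 SD above the mean of all wells on their plate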;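 note: 0% = DMSO-treated cells in low-serum medium and 100% = 10% serum control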
MT1-MMP act inh = inhibitors of human MT1-MMP activation; 360,000 compounds, 0.061% hits; AID 651647; HT1080 RFP-PRO-GFP cells, GFP/RFP ratio fluorescence, overnight; percent of plate control window, DMSO zero; GFP/RFP ratio change, % at 20 µM; P50281;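 active = GFP/RFP ratio change of at least 30% with cell ATP level not reduced by more than half and red fluorescence within 50% of control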
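Test system: HT1080 cells expressing an RFP-PRO-GFP fluorescent reporter construct / Compound dosing: single-point 20 µM compound, 1% DMSO / Schedule: cells overnight before dosing, compound overnight, 37 °C, 5% CO2 / Evaluation: GFP/RFP fluorescence ratio / Control set: DMSO and RFP-L50D-GFP cell wells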
DAGLB inhibitor = diacylglycerol lipase beta (human) inhibition | inhibition, % at 5.17 µM | Q8NCG7 | HEK293T DAGLB membrane lysate, EnzChek fluorogenic substrate | 340,000 compounds, 0.059% hits; in the data active = inhibition above about 34%;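 note: 0% = enzyme with vehicle and 100% = wells lacking enzyme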
Target sequence (Q8NCG7 whole entry, looked up): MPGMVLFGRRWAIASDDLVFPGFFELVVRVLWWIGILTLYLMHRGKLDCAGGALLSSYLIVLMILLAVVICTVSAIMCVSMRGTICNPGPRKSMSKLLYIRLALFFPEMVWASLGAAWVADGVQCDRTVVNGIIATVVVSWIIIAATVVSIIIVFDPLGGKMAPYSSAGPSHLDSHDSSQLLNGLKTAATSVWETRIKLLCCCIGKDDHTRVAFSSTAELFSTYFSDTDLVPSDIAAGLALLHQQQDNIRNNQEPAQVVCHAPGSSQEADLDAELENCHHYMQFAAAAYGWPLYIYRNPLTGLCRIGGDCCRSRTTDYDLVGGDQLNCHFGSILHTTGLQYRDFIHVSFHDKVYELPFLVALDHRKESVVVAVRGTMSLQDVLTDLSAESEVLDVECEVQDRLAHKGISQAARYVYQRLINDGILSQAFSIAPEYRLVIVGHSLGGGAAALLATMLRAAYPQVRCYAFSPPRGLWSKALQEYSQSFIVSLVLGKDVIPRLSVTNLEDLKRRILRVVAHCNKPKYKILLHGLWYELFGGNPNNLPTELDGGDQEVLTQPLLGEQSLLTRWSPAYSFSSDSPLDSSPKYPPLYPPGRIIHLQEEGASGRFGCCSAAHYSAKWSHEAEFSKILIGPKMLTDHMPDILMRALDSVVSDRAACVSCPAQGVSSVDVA
bovine MsrA act = bovine methionine sulfoxide reductase A activation. purified bovine MsrA, absorbance read-out. activation, % at 10.6 µM. 360,000 compounds, 0.3% hits. AID 602163; in the data active = activation above about 7.5%;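 note: 0% = vehicle and 100% = reference activator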
MsrA inhibitor = inhibitors of bovine MsrA | purified bovine MsrA, absorbance read-out | inhibition, % at 15.5 µM | 360,000 compounds, 0.75% hits | AID 651718; in the data active = inhibition above about 4.5%;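 note: 0% = vehicle wells with enzyme and 100% = reference inhibitor wells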
MsrA act confirm = confirmation of bovine methionine sulfoxide reductase A activators | activation, % at 10.6 µM | AID 602270 | 1,000 compounds, 12% hits | shares compounds with bovine MsrA act | purified bovine MsrA, absorbance read-out; in the data active = activation above about 4%;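 note: enzyme coupled to thioredoxin and thioredoxin reductase with NADPH; 0% = vehicle wells and 100% = reference activator wells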
* hit, by the source's call; . = no result given.

SMILES	SKN-1 block	beta cell repl	MT1-MMP act inh	DAGLB inhibitor	bovine MsrA act	MsrA inhibitor	MsrA act confirm
CC(Nc1ccc(S(=O)(=O)N2CCN(C)CC2)cc1[N+](=O)[O-])c1ccccc1 (stereo not drawn)	-2	5	4	-2	-3	0	.
C[C@H](CO)N1C[C@H](C)[C@H](CN(C)C(=O)NC2CCCCC2)OCc2cnnn2CCCC1=O	.	.	.	.	.	0	.
C[C@H]1CN([C@@H](C)CO)C(=O)CCCn2nncc2CO[C@@H]1CN(C)S(=O)(=O)c1cccs1	.	.	.	.	.	0	.
COc1cccc(C2CC3(CC(C)(C)NC(=S)N3)Oc3cc(O)ccc32)c1 (stereo not drawn)	7	0	17	4	-4	1	.
Cc1ccc(N/N=C/c2ccncc2)cc1	10	1	-1	0	-2	0	.
Cc1cccc2c1N(CCOc1ccccc1Cl)C(=O)C2=O	-8	-3	3	5	8.0*	-1	-1
Cn1c(=O)c2cc(NC(=O)CCc3ccccc3)ccc2n1Cc1cccc(C(F)(F)F)c1	9	.	-7	.	7.8*	2	0
COc1ccc(-n2cc(CNC3CCC(O)CC3)c(-c3cccc(F)c3)n2)cc1 (stereo not drawn)	-10	1	6	3	-1	0	.
O=C1CC(C(=O)Nc2ccc(Br)cc2)S/C(=N\N=C\c2ccco2)N1 (stereo not drawn)	-6	-3	.	3	-14	2	.
COc1c(/C=C2\SC(=Nc3ccccc3Cl)NC2=O)cccc1[N+](=O)[O-]	-11	-5	10	11	-3	2	.
Nc1ccccc1-c1nnn(CC(=O)Nc2ccc3c(c2)OCCO3)n1	-4	-1	-1	-1	-1	3	.
COc1ccccc1/C=N/NC(=O)c1cccc(NC(=O)c2ccccc2Cl)c1	-4	0	-2	-4	-15	2	.
COc1ccccc1NC(=O)COC(=O)c1ccc([N+](=O)[O-])s1	14	-4	-1	-1	33*	2	18*
CC(C)c1ccc(NC(=S)NCc2cccs2)cc1	4	-6	13	-6	8.1*	1	-3
CC1CCCCC12NC(=O)N(CC(=O)Nc1ccccc1N1CCOCC1)C2=O (stereo not drawn)	-6	-2	1	-3	-10	-1	.
COc1ccccc1C(=O)Nc1ccccn1	14	-5	-1	-2	12*	1	-1
O=C(COC(=O)c1ccc([N+](=O)[O-])s1)NCCc1ccccc1	-9	-6	2	-2	26*	.	16*
COC(=O)c1sccc1NC(=O)CN1CCN(c2ccc(F)cc2)CC1	18	-4	-6	-6	9.1*	0	3
Nn1cnnc1N/N=C\c1ccc(-c2ccccc2[N+](=O)[O-])o1	2	.	-3	1	20*	0	-1
CC(=O)N(C)c1ccc(N=Nc2c(C)[nH]n(-c3ccccc3)c2=O)cc1	18	-3	14	-23	8.0*	-1	-1
COc1cccc([C@@H](NC(=O)C(F)(F)F)[C@@H]2CCCC=C2c2ccccc2)c1	.	.	.	.	.	0	.
Cc1oc2c(c1C(=O)c1ccccc1)C(=O)C(=O)c1ccccc1-2	-9	-4	5	2	9.3*	1	13*
O=C(Nc1ccc2c(c1)OCCO2)NC12CC3CC(CC(C3)C1)C2	-27	1	6	-1	9.1*	0	1
C(=Cc1c[nH]c2ccccc12)c1ccc2ccccc2n1	72	.	-98	-1	-2	2	.
O=C(c1ccco1)N1CCN(CCCCOc2ccc(F)cc2)CC1	-10	0	2	0	9.4*	-1	-2
SMILES	SKN-1 block	beta cell repl	MT1-MMP act inh	DAGLB inhibitor	bovine MsrA act	MsrA inhibitor	MsrA act confirm
Cc1cc(NC(=O)c2ccc(Cl)cc2)n(CCOC(=O)c2ccc(Cl)cc2)n1	-7	0	-2	0	9.1*	0	1
O=C(NCc1ccccc1Cl)[C@H]1CCCN1C(=O)[C@H]1CCCN1C(=O)c1cccs1	-11	.	1	.	9.2*	-1	-3
Cc1cccc(NC(=S)N(CCN(C)C)Cc2cc3cccc(C)c3[nH]c2=O)c1	-8	0	3	2	20*	1	-1
Cn1c(=O)c2nc(SCCO)n(C)c2n(C)c1=O	7	.	2	1	8.4*	1	-3
Fc1ccccc1/C=N/n1c(COc2ccccc2)n[nH]c1=S	-12	1	-4	5	9.9*	0	1
CCN(CC)c1ccc(C(=C2C=CC(=[N+](CC)CC)C=C2)c2ccccc2)cc1	-54	.	-34	-13	-3	-1	.
O=C1C(O)=C(O)C(=O)c2ccccc21	-5	-4	3	-20	-8	1	.
CCCCOCC1CN(CCCC)S(=O)(=O)c2c(cccc2N(C)S(=O)(=O)c2ccc(C)cc2)O1 (stereo not drawn)	.	.	.	.	.	1	.
O=C(COC(=O)c1ccc([N+](=O)[O-])s1)NNC(=O)c1ccccc1	-8	0	-3	0	22*	.	9.0*
CCCCCCCCN1C(=O)[C@@H](CC(=O)NCCC(C)C)C[C@@]2(C(=O)OC)C1=C[C@H](C1CCCC1)O[C@@H]2C	.	.	.	.	.	0	.
CCOC(=O)N1CCN(c2c(F)cc3[nH]c(=S)[nH]c3c2Br)CC1	5	-3	-5	1	12*	1	-3
Nc1ncnc2[nH]c(=S)[nH]c12	4	.	-3	-2	11*	0	1
Cc1cc(C)nc(NC(=O)c2cccs2)n1	0	-1	3	-1	-1	-1	.
Cc1oc2c(c1C(=O)O)C(=O)c1ccccc1C2=O	-23	-4	7	-1	8.4*	0	0
Cc1ccc(S(=O)(=O)NC2=C(N3CCN(Cc4ccccc4)CC3)C(=O)c3ccccc3C2=O)cc1	5	0	7	11	7.8*	-1	-1
O=C(CCNC(=O)c1ccc(Cl)cc1)Nc1ccncc1	1	1	6	2	-1	-1	.
CC(C)OP(=O)(OC(C)C)C(C)NC(=O)Cc1ccccc1 (stereo not drawn)	-7	2	1	-1	17*	0	0
O=C(c1ccccc1)c1cnc[nH]1	8	-3	-1	-2	-8	0	.
Cc1ccc(C(N)=O)cc1S(=O)(=O)Nc1cccc(C)c1C	20	0	8	-2	16*	-1	-4
C/C=C/c1ccc(OCC(=O)O)c(OC)c1	-22	2	3	1	-7	0	.
